Published values gathered from unrelated publications.
Protocols differ between the studies behind these lines.
CNR2: Cannabinoid receptor 2 (CNR2, Homo sapiens, UniProt P34972)
Ribonuclease H1: Ribonuclease H1 (Homo sapiens, UniProt O60930)
F10: Coagulation factor X (F10, Homo sapiens, UniProt P00742)

SMILES	target	test	setting	endpoint	result
CCCCC/C=C\[C@H](C)/C=C\C/C=C\Cc1ccccc1CCCC(=O)OC(CO)CO	CNR2	β-arrestin recruitment, agonist		EC50	4180 nM
N#CC(C#N)=Cc1ccc([N+](=O)[O-])c(O)c1	Casein kinase I isoform alpha (CSNK1A1, Homo sapiens, UniProt P48729)	binding, SPR		Kd	> 50000 nM
CC(C)(NC(=O)c1nn(CCCCC(F)(F)F)c2ccccc12)c1cccc(C(N)=O)c1	CNR2	ligand displacement, radioligand	cell membranes	Ki	300 nM
CCCCC/C=C\[C@H](C)/C=C\C/C=C\Cc1ccccc1CCCC(=O)N[C@H](C)CO	CNR2	cAMP, agonist		EC50	751 nM
CC(C)(NC(=O)c1nn(CCCCC#N)c2ccccc12)c1cccc(C(N)=O)c1	CNR2	ligand displacement, radioligand	cell membranes	Ki	780 nM
COc1ccc(-c2cccc(Nc3cc(=O)n(O)c(=O)n3C)c2)cc1	Ribonuclease H1	enzyme activity, inhibitor		IC50	> 10000 nM
CC[C@H](C)[C@@H](C(=O)N1CCC[C@H]1c1nccs1)N(C)C(=O)[C@H](CC(C)C)N(C)C(=O)[C@H](Cc1ccc(OC)cc1)N(C)C(=O)/C=C(\C)OC	CNR2	β-arrestin recruitment, antagonist		IC50	17700 nM
CC(C)(C#N)CCCn1nc(C(=O)NC(C)(C)c2cccc(C(N)=O)c2)c2ccccc21	CNR2	ligand displacement, radioligand	cell membranes	Ki	130 nM
CCCCCc1ccccc1C/C=C\C/C=C\C/C=C\CCCC(=O)N[C@H](C)CO	CNR2	β-arrestin recruitment, agonist		EC50	436 nM
COc1ccc(CCCCC(=O)C(F)(F)C(F)(F)F)cc1	85/88 kDa calcium-independent phospholipase A2 (PLA2G6, Homo sapiens, UniProt O60733)	enzyme activity, inhibitor		IC50	170 nM
CCCCCn1nc(C(=O)NC(C)(C)c2cccc(C(N)=O)c2)c2ccccc21	CNR2	ligand displacement, radioligand	cell membranes	Ki	250 nM
CCOC(=O)N[C@@H](CCCNC(=N)N)C(=O)N[C@@H](CCC(N)=O)C(=O)N[C@@H](Cc1ccccc1)C(=O)N[C@@H](CCCNC(=N)N)C(=O)c1nc2ccccc2s1	F10	cell-free assay		Ki	15 nM
O=C1Cc2cc(-c3ccco3)ccc2C(=O)N1O	Ribonuclease H1	enzyme activity, inhibitor		IC50	2390 nM
N=C(N)NCCC[C@H](NC(=O)[C@H](Cc1ccccc1)NC(=O)[C@H](CCC(N)=O)NC(=O)OCc1ccccc1)C(=O)c1nccs1	F10	cell-free assay		Ki	16 nM
CCCCC/C=C\C/C=C\C/C=C\Cc1ccccc1CCCC(=O)N[C@H](C)CO	CNR2	β-arrestin recruitment, agonist		EC50	14.7 nM
O=C1c2ccccc2C(c2ccccc2F)C(=O)N1O (centres unmarked)	Ribonuclease H1	enzyme activity, inhibitor		IC50	4640 nM
CCOC(=O)c1ccc(OC(=O)CCCCCN=C(N)N)cc1	F10	enzyme activity, inhibitor		IC50	790 nM
